Experiments:
[1] = tested on: Hepatocyte; assay: Drug level in rat hepatocytes treated with [14C]-rivoglitazone at 30 uM after 3 hrs by radio-HPLC/LC-MS/MS analysis; type: ADME, cell-based
[2] = Drug level in monkey hepatocytes treated with [14C]-rivoglitazone at 30 uM after 3 hrs by radio-HPLC/LC-MS/MS analysis; settings: cynomolgus monkey
[3] = tested on: Hepatocyte; assay: Drug level in human hepatocytes treated with [14C]-rivoglitazone at 30 uM after 3 hrs by radio-HPLC/LC-MS/MS analysis; type: ADME, cell-based
Method in brief: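 Freshly isolated hepatocytes were suspended in HBSS at 2×10^6 viable cells/ml; trypan-blue viability was rat 88%, monkey 91 and 94%, human 66, 73 and 81%. Donors were rat (7 weeks, 170 g) and two male cynomolgus monkeys. Cells were incubated with [¹⁴C]rivoglitazone (30 μM) for 3 h at 37°C under 95% O₂/5% CO₂. Acetonitrile stop, sonication, samples pooled per species, supernatant analysed by radio-HPLC and LC-MS.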

[4] = Retention time of the compound by LC-MS/MS analysis; type: physicochemical
Method in brief: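 LC-MS/MS used a YMC-Pack ODS-A column (1.5 × 150 mm, 5 μm) at 30°C, 0.1 ml/min. Mobile phase was water and acetonitrile, each with 0.01% TFA. Gradient: 12→60% B over 30 min, →90% B over 5 min, hold 5 min. Detection was UV 220 nm with positive ESI Q-TOF (capillary 3300 V, cone 45 V), collision energy 20 eV and xenon as collision gas.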

[5] = tested on: Liver microsome; assay: Drug level in Sprague-Dawley rat liver microsomes treated with [14C]-rivoglitazone at 20 uM after 2 to 4 hrs by radio-HPLC/LC-MS/MS analysis in presence of NADPH-generating system/SAM and UDPGA/SAM; type: ADME
[6] = tested on: Liver microsome; assay: Drug level in human liver microsomes treated with [14C]-rivoglitazone at 20 uM after 2 to 4 hrs by radio-HPLC/LC-MS/MS analysis in presence of NADPH-generating system/SAM and UDPGA/SAM; type: ADME
[7] = Drug level in cynomolgus monkey liver microsomes treated with [14C]-rivoglitazone at 20 uM after 2 to 4 hrs by radio-HPLC/LC-MS/MS analysis in presence of NADPH-generating system/SAM and UDPGA/SAM; type: ADME, Macaca fascicularis
[8] = tested on: Hepatocyte (Macaca fascicularis); assay: Drug level in monkey hepatocytes treated with [14C]-rivoglitazone at 30 uM after 3 hrs by radio-HPLC/LC-MS/MS analysis in presence of NADPH-generating system/SAM; settings: cynomolgus monkey
[9] = tested on: Liver microsome; assay: Drug level in Sprague-Dawley rat liver microsomes treated with [14C]-rivoglitazone at 20 uM after 2 hrs by radio-HPLC/LC-MS/MS analysis in presence of NADPH-generating system/SAM; type: ADME
Method in brief: (§1)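 Pooled male liver microsomes (1 mg/ml protein; rat from 94 Sprague-Dawley, monkey from 8 cynomolgus, human from 23 donors) were incubated with [¹⁴C]rivoglitazone (20 μM). Buffer: 10 mM potassium phosphate (pH 7.4). Cofactors: NADPH-generating system (2 mM NADP⁺, 20 mM G6P, 2 U/ml G6PDH, 10 mM MgCl₂), with or without 2 mM SAM. Incubation 2 h at 37°C with shaking; controls lacked NADPH system and SAM alone. Acetonitrile stop, radio-HPLC plus LC-MS.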

[10] = tested on: Hepatocyte; assay: Drug level in rat hepatocytes treated with [14C]-rivoglitazone at 30 uM after 3 hrs by radio-HPLC/LC-MS/MS analysis in presence of NADPH-generating system/SAM; type: ADME, cell-based
[11] = tested on: Liver microsome; assay: Drug level in human liver microsomes treated with [14C]-rivoglitazone at 20 uM after 2 hrs by radio-HPLC/LC-MS/MS analysis in presence of NADPH-generating system/SAM; type: ADME; method in brief: as §1
[12] = Drug level in cynomolgus monkey liver microsomes treated with [14C]-rivoglitazone at 20 uM after 2 hrs by radio-HPLC/LC-MS/MS analysis in presence of NADPH-generating system/SAM; type: ADME, Macaca fascicularis; method in brief: as §1
[13] = tested on: Hepatocyte; assay: Drug level in human hepatocytes treated with [14C]-rivoglitazone at 30 uM after 3 hrs by radio-HPLC/LC-MS/MS analysis in presence of NADPH-generating system/SAM; type: ADME, cell-based
[14] = Drug level in cynomolgus monkey liver microsomes treated with [14C]-rivoglitazone at 20 uM after 4 hrs by radio-HPLC/LC-MS/MS analysis in presence of UDPGA and UDPGA/SAM; type: ADME, Macaca fascicularis
Method in brief: (§2)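 Pooled male liver microsomes (1 mg/ml; rat from 94 Sprague-Dawley, monkey from 8 cynomolgus, human from 23 donors) were pretreated with alamethicin (50 μg/mg protein, 15 min, ice). Incubation with [¹⁴C]rivoglitazone (20 μM) in 100 mM Tris-HCl (pH 7.5), 10 mM MgCl₂, 5 mM UDPGA, with or without 2 mM SAM, 4 h at 37°C. Controls lacked UDPGA and SAM alone. Radio-HPLC and LC-MS analysis.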

[15] = tested on: Liver microsome; assay: Drug level in human liver microsomes treated with [14C]-rivoglitazone at 20 uM after 4 hrs by radio-HPLC/LC-MS/MS analysis in presence of UDPGA and UDPGA/SAM; type: ADME; method in brief: as §2
[16] = biological target: T1, UDP-glucuronosyltransferase 2B7 (Homo sapiens, UniProt P16662); assay: Activity of human UGT2B7 expressed in microsomes isolated from baculovirus infected insect cell assessed as enzyme-mediated compound formation treated with [14C]-rivoglitazone at 20 uM after 4 hrs by radio-HPLC/LC-MS/MS analysis in presence of NADPH-generating system/SAM; type: ADME
T1 sequence (P16662 whole entry): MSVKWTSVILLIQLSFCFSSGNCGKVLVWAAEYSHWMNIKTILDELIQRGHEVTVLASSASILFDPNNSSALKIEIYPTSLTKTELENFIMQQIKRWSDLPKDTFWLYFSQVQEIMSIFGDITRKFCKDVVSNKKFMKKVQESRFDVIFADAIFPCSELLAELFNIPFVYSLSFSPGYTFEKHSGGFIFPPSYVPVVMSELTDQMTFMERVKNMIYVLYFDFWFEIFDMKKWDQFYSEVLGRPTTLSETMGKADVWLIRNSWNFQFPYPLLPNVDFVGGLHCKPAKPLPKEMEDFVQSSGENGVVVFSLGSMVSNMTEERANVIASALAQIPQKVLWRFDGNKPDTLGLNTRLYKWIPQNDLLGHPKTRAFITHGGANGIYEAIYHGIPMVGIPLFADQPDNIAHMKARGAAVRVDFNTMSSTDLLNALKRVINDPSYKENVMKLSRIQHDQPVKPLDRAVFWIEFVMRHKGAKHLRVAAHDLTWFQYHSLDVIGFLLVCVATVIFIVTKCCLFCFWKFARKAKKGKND

[17] = tested on: Liver microsome; assay: Drug level in Sprague-Dawley rat liver microsomes treated with [14C]-rivoglitazone at 20 uM after 4 hrs by radio-HPLC/LC-MS/MS analysis in presence of UDPGA and UDPGA/SAM; type: ADME; method in brief: as §2
[18] = tested on: Hepatocyte; assay: Drug level in rat hepatocytes treated with [14C]-rivoglitazone at 30 uM after 3 hrs by radio-HPLC/LC-MS/MS analysis in presence of UDPGA and UDPGA/SAM; type: ADME, cell-based
[19] = Drug level in monkey hepatocytes treated with [14C]-rivoglitazone at 30 uM after 3 hrs by radio-HPLC/LC-MS/MS analysis in presence of UDPGA and UDPGA/SAM; settings: cynomolgus monkey
[20] = biological target: T2, UDP-glucuronosyltransferase 1A3 (Homo sapiens, UniProt P35503); assay: Activity of human UGT1A3 expressed in microsomes isolated from baculovirus infected insect cell assessed as enzyme-mediated compound formation treated with [14C]-rivoglitazone at 20 uM after 4 hrs by radio-HPLC/LC-MS/MS analysis in presence of NADPH-generating system/SAM; type: ADME
T2 sequence (P35503 whole entry): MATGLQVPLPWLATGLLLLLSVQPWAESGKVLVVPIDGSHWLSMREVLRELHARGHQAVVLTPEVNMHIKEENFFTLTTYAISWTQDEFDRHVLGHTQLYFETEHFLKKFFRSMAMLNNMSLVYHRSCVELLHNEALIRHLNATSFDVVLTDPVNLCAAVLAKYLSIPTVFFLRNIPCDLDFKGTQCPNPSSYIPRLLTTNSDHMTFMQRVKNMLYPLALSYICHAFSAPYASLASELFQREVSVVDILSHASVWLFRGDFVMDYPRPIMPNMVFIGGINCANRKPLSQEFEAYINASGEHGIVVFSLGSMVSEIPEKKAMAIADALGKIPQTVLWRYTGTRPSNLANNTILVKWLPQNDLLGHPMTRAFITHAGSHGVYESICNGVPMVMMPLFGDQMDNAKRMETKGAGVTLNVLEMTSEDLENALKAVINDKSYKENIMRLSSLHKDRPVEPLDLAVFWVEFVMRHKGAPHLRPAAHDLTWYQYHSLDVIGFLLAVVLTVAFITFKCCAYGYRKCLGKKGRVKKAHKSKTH

[21] = tested on: Hepatocyte; assay: Drug level in human hepatocytes treated with [14C]-rivoglitazone at 30 uM after 3 hrs by radio-HPLC/LC-MS/MS analysis in presence of UDPGA and UDPGA/SAM; type: ADME, cell-based

Row | SMILES | Retention_time [4] | Drug metabolism [14] | Drug metabolism [15] | Drug metabolism [16] | Drug metabolism [17] | Drug metabolism [18] | Drug metabolism [19] | Drug metabolism [20] | Drug metabolism [21] | also measured
1 | Cn1c(COc2ccc(CC3SC(=O)NC3=O)cc2)nc2ccc(OS(=O)(=O)O)cc21 (stereo not drawn) | 18.9 min |  |  |  |  |  |  |  |  | Drug metabolism [1]: metabolite_detected; Drug metabolism [2]: metabolite_detected; Drug metabolism [3]: metabolite_detected
2 | COc1ccc2nc(COc3ccc(CC(SC)C(=O)O)cc3)n(C)c2c1 (stereo not drawn) | 24.2 min |  |  |  |  |  |  |  |  | Drug metabolism [5]: metabolite_detected; Drug metabolism [6]: metabolite_detected; Drug metabolism [7]: metabolite_detected
3 | COc1ccc2nc(COc3ccc(CC(SC)C(N)=O)cc3)n(C)c2c1 (stereo not drawn) | 20.4 min |  |  |  |  |  |  |  |  | Drug metabolism [8]: metabolite_detected; Drug metabolism [9]: metabolite_detected; Drug metabolism [10]: metabolite_detected; Drug metabolism [11]: metabolite_detected; Drug metabolism [12]: metabolite_detected; Drug metabolism [13]: metabolite_detected

Continued, in another order:

Row | Retention_time [4] | Drug metabolism [14] | Drug metabolism [15] | Drug metabolism [16] | Drug metabolism [17] | Drug metabolism [18] | Drug metabolism [19] | Drug metabolism [20] | Drug metabolism [21] | SMILES | also measured
4 | 17.3 min | metabolite_detected | metabolite_detected | metabolite_detected | metabolite_detected | metabolite_detected | metabolite_detected | metabolite_detected | metabolite_detected | COc1ccc2nc(COc3ccc(CC(SC(=O)N[C@@H]4O[C@H](C(=O)O)[C@@H](O)[C@H](O)[C@H]4O)C(=O)O)cc3)n(C)c2c1 (stereo partly drawn) | 
5 | 19.8 min | metabolite_detected | metabolite_detected | metabolite_detected | metabolite_detected | metabolite_detected | metabolite_detected | metabolite_detected | metabolite_detected | COc1ccc2nc(COc3ccc(CC4SC(=O)N([C@@H]5O[C@H](C(=O)O)[C@@H](O)[C@H](O)[C@H]5O)C4=O)cc3)n(C)c2c1 (stereo partly drawn) | 
